Screening data: PubChem BioAssay, several laboratories
In the library only some 1.4% were active in any assay of this set; here they are far more common.
FXIa inh 1536: human FXIa protease inhibitors, primary screen, biochemical, 1536-well | Coagulation factor XI (Homo sapiens), P03951 | hit rate 0.14% among 220,000 | purified FXIa, Boc-Glu-Ala-Arg-AMC fluorogenic substrate | inhibition, % at 5 µM;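 active = inhibition of at least 40%; inactive = inhibition below 40%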;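 also: fluorescence of freed AMC excited at 355 nm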
FXIIa inh: human FXIIa protease inhibitors, primary screen, biochemical, 1536-well; purified FXIIa, Boc-QGR-AMC fluorogenic substrate, 2 h; inhibition, % at 5 µM; hit rate 0.3% among 220,000; AID 800, 2007; in the data active = inhibition above about 40%
Target sequence (P00748 20-372 limits assumed): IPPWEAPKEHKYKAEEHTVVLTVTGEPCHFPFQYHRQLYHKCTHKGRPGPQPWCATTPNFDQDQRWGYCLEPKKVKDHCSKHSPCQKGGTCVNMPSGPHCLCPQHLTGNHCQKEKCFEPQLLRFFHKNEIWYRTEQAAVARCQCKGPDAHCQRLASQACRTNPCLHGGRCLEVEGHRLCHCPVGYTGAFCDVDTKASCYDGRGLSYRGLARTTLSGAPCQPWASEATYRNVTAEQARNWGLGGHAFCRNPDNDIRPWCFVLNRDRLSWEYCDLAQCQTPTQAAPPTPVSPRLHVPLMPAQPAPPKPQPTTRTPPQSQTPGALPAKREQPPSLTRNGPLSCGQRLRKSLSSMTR
Target sequence (P00748 373-615 limits assumed): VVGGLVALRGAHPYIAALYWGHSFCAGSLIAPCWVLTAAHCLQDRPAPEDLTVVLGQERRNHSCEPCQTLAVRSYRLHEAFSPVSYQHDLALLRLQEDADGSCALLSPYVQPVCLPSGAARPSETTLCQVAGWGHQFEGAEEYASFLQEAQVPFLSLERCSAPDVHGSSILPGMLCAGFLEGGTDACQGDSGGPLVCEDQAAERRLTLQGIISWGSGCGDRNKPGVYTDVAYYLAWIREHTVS
hK5 inh: human KLK5 protease inhibitors, primary screen, biochemical, 1536-well; recombinant hK5, fluorogenic AMC substrate cleavage; inhibition, % at 5 µM; hit rate 0.59% among 210,000;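 active = inhibition of 40% or more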
thrombin 1536: human alpha-thrombin inhibitors, primary screen, counter-screen for coagulation protease inhibitor project, biochemical, 1536-well, fluorogenic AMC substrate. hit rate 0.26% among 220,000. Prothrombin (Homo sapiens), P00734. inhibition, % at 5 µM. AID 1046, 2008. Boc-VPR-AMC fluorogenic substrate cleavage;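 active = inhibition at or above 40%; inactive = inhibition below 40%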
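System: human alpha-thrombin protein; Compound dosing: one concentration per compound, 5 µM, with 0.2% DMSO; Timing: reaction at room temperature; Technique: AMC fluorescence, 355/460 nm; Controls: enzyme without compound as high, wells lacking enzyme as low.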
m-calpain inh: inhibitors of pig calpain II, primary screen, biochemical, fluorogenic peptide substrate, 1536-well. AID 1236, 2008. hit rate 0.37% among 220,000. purified calpain II, 30 min. inhibition, % at 16 µM;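 active = inhibition above about 50%, limit read from the data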
Each line names hits and unclear results; the compound was inactive in the other large screens.

Clc1ccccc1-c1nnc2sc(-c3ccncc3)nn12	none
CC(C)OP(=O)(c1ccc(N(C)C)cc1)C(Nc1ccccc1)c1ccccc1 (configuration not stated)	none
Cc1cc(=O)[nH]c(SCC(=O)NCC2CCCO2)n1 (configuration not stated)	thrombin 1536 41.7
O=C(CCC1CCCN(C(=O)c2ccc3[nH]ccc3c2)C1)N1CCN(c2ccccn2)CC1 (configuration not stated)	none
COc1ccc(NC(=O)Cc2ccccc2F)cn1	thrombin 1536 49.8
O=c1cc(-c2ccccc2)nc2cc(-c3ccco3)[nH]n12	none
O=C1c2ccccc2C(=O)N1OS(=O)(=O)c1ccccc1	FXIa inh 1536 42.7, FXIIa inh 76.5
COCCCNC1=C(Cl)C(=O)c2ccccc2C1=O	none
CCOC(=O)c1nnc(-c2cccs2)nc1NC(C)C	hK5 inh 115
C=CCNc1nc(NC(C)(C)CO)nc(OCC)n1	none
CCOc1ccc(OCc2ccc(C(=O)N3CCCC(C)C3)cc2)cc1 (configuration not stated)	m-calpain inh 70.7
COc1cccc(NC(=S)NCCC(c2ccccc2)c2ccccc2)c1	thrombin 1536 41.3, m-calpain inh 56.2
NNC(=O)CCN1CCN(C(c2ccccc2)c2ccccc2)CC1	none
Nc1nc(SCC(=O)Nc2cccnc2Cl)n[nH]1	none
COc1cccc(C2=CC(c3cccs3)n3nnnc3N2)c1 (configuration not stated)	m-calpain inh 67.6
O=C(O)Cc1ccccc1C(=O)O	thrombin 1536 43.8
Cc1sc2ncnc(OCC(=O)NC3CCS(=O)(=O)C3)c2c1C (configuration not stated)	hK5 inh 102.8
CCc1cccc(CC)c1NC(=O)c1cc(CN2C(=O)c3ccccc3C2=O)ccc1OC	m-calpain inh 50.1
CCCOc1ccc(C(=O)NC(C)C(=O)O)cc1 (configuration not stated)	FXIIa inh 40.0
O=C1c2cccc3cccc(c23)C(=O)N1OS(=O)(=O)c1ccccc1	none
CC1(C)CC(=O)c2cnc(NC(=O)Cc3ccc(Cl)cc3)nc2C1	hK5 inh 86
Nc1nc(NCc2ccco2)nc(N2CCN(Cc3ccccc3)CC2)c1[N+](=O)[O-]	none
COCCN(C(=O)c1ccco1)C(C(=O)NC1CCCC1)c1cccs1 (configuration not stated)	none
COCCNC(=S)NN=C1CCCCCC1	FXIIa inh 54.4, hK5 inh 40.6, thrombin 1536 47.4
CCCCN(C)C(=O)CS(=O)(=O)Cc1nc(-c2cccc(OC)c2)oc1C	hK5 inh 43.9
Cc1c(O)ccc(C(=O)CN2C(=O)c3ccccc3C2=O)c1O	m-calpain inh 78.3
O=c1c2c(-c3ccccc3)csc2ncn1/N=C/c1cccc([N+](=O)[O-])c1O	none (no result: hK5 inh)
COC(=O)c1ccccc1NC(=O)C1CC(=O)N(C2CCCCC2)C1 (configuration not stated)	hK5 inh 63.5
Cc1cccc(NC(=S)NCC(c2cccnc2)N(C)C)c1 (configuration not stated)	none
Oc1ccc(/C=N/NC(=S)NCc2ccco2)cc1	none
CCOC(=O)c1cnn2cc(-c3[nH]ncc3[N+](=O)[O-])cnc12	none
O=C(NC1CCCC1)C1CCCN1S(=O)(=O)c1cccc2cccnc12 (configuration not stated)	none
Cc1cc(C)cc(NC(=O)CSc2nnc(-c3ccccc3C)o2)c1	hK5 inh 53.5
O=C(O/N=C/c1ccc2c(c1)OCO2)c1ccc([N+](=O)[O-])cc1	m-calpain inh 70
O=c1cc(CO)occ1OCc1cccc(F)c1	hK5 inh 40.4
CC(=O)Nc1ccc(OC(=O)c2ccc(Br)c([N+](=O)[O-])c2)cc1	none
COCCNC(=S)NN=C1CCC(c2ccccc2)CC1 (configuration not stated)	none
Cc1nn(C)c(=S)n1-c1ccc(Cl)cc1	hK5 inh 43.8
O=C(O)Cc1ccc(NC(=O)CCN2C(=O)c3ccc([N+](=O)[O-])cc3C2=O)cc1	FXIIa inh 99.6
COc1ccc(C(=O)n2nc(-c3ccccc3)nc2N)cc1OC	hK5 inh 41.1
COc1ccc(CN2C(=O)c3ccccc3C2=O)cc1C(=O)OC(C)C(=O)NC(N)=O (configuration not stated)	none
Cn1c(SCc2n[nH]c(=S)n2-c2ccccc2)nnc1-c1ccccc1	none
Cc1cccc(N2CCN(C(=O)c3cc4c(=O)n(C)c5ccccc5c4n3C)CC2C)c1 (configuration not stated)	hK5 inh 41.2 (no result: FXIIa inh)
O=C(Oc1ccc2c3c(c(=O)oc2c1)CCC3)c1ccco1	FXIIa inh 71.3
S=C1Cc2ccccc2N1	m-calpain inh 55
Cc1ccc(NC(=O)CN(C)CC(=O)Nc2ccccc2-c2ccccc2)cc1	none
COc1ccc(NC(=O)Cc2ccc(Cl)cc2Cl)cn1	none (no result: FXIIa inh)
O=S(=O)(Nc1nc(-c2sccc2Cl)cs1)c1cc(Cl)ccc1Cl	m-calpain inh 54.1
O=C(CCNC(=O)c1ccc(Br)o1)NC1CCCC1	none
CC(=O)Nc1ccc(S(=O)(=O)NNC(=O)COc2ccc(Cl)cc2Cl)cc1	FXIa inh 1536 43.9
O=c1[nH]c2ccc(Cl)cc2c(-c2ccccc2)c1CN1CCOCC1	none
Cc1cc(=O)[nH]c2c1c(C)nn2C1CCCC1	hK5 inh 53.8
Cc1ccc(S(=O)(=O)Nc2cccc(Cl)c2)cc1NC(=O)c1cccnc1	none
CC(C)c1ccc(-c2noc(C3CCCN(C(=O)c4ccc(F)cc4F)C3)n2)cc1 (configuration not stated)	thrombin 1536 61.4, m-calpain inh 77.1
CCOc1cc(/C=N/NC(=O)CCCC(=O)NC2CCCCC2)ccc1O	none
Cc1ccc(OCc2nnc(SCC(=O)O)n2N)cc1	FXIIa inh 44.6
S=C(NCc1ccco1)N/N=C/c1ccccc1Cl	none
COC(=O)c1ccccc1NC(=O)C1CC(=O)N(c2ccc(F)cc2)C1 (configuration not stated)	hK5 inh 88.5, thrombin 1536 50.3
COc1ccc(-c2[nH]nc3c2C(c2ccoc2)C(C#N)=C(N)O3)cc1 (configuration not stated)	none
CC(C)Sc1nc2c([nH]c3ccccc32)c(=O)n1C	m-calpain inh 81.9
CCN(CC)CCN1C(=O)C(=O)/C(=C(/O)c2ccc(OC(C)C)cc2)C1c1cccs1 (configuration not stated)	none
Cc1ccc(NC(=O)c2ccc(Cl)c(N3C(=O)C=CC3=O)c2)cc1	none
Cn1c(C(=O)N2CCCCCC2)cc2c(=O)n(C)c3ccccc3c21	none
CC(C)(CO)NC(=S)NCc1ccco1	hK5 inh 100.3
Cc1ccc(S(=O)(=O)ON2C(=O)c3cccc4cccc(c34)C2=O)cc1	none
CCN(CC)c1cc(C)c2cc(NC(=O)CNC(C)=O)ccc2n1	hK5 inh 141.6 (no result: m-calpain inh)
COc1ccc(/C=N\NS(=O)(=O)c2ccc(Cl)cc2)cc1COc1ccccc1[N+](=O)[O-]	hK5 inh 47.3, thrombin 1536 84.8
